We go through ten compounds from paper PMC10723041 (Science (New York, N.Y.), 2021).

Where two headings read alike, the source gives them in different places.

One data set deals with S. aureus CSE (SaCSE) (Staphylococcus aureus, UniProt X5E0F1). The data set is described as follows: H2S production enzymatic assay, SaCSE. Type of data set: biochemical. The note with it: for inhibition of bCSEs (SaCSE): at considerably higher concentrations than for hCSE.
Data set [1] addresses P. aeruginosa CSE (PaCSE) (Pseudomonas aeruginosa, UniProt Q9I6A0). The data set is described as follows: H2S production enzymatic assay, PaCSE. Format: biochemical. The following applies: for inhibition of bCSEs (PaCSE): at considerably higher concentrations than for hCSE.
The next data set concerns persisters. The data set is described as follows: Persister assay with H2S donor. Format: cell-based.
Another data set addresses SaCSE (Staphylococcus aureus, UniProt X5E0F1). The data set is described as follows: Microscale Thermophoresis. Type of data set: binding.
Data set [2] relates to S. aureus RN4220 (MSSA) and USA300 (MRSA). The data set is described as follows: Antibiotic potentiation. Type of data set: cell-based.
The test system of data set [3] is P. aeruginosa PA14 and PAO1. The data set is described as follows: Antibiotic potentiation. Format: cell-based.
In data set [4] the test system is different types of human cells. The data set is described as follows: Toxicity to human cells. Type of data set: cell-based. The note with it: various assays.
Data set [5] in a line: Chronic exposure in animal model. The note with it: stringent animal model. Format: in vivo.
A further data set concerns S. aureus Newman. The data set is described as follows: S. aureus sepsis. Type of data set: in vivo, Swiss Webster mice. The following applies: NL1 or Gm alone.
Data set [6] relates to P. aeruginosa PA14. The data set is described as follows: P. aeruginosa intranasal lung infection model. Format: in vivo, Swiss Webster mice. The following applies: for lung bacterial burden, single agent: NL1 or Gm administered separately, lungs collected 5h after infection.
Another data set concerns S. aureus USA300. The data set is described as follows: Persister viability under antibiotic challenge. Format: cell-based. The note with it: wt cells, ciprofloxacin 10 µg/ml challenge.
In data set [7] the test system is P. aeruginosa PA14. The data set is described as follows: Persister viability under antibiotic challenge. Format: cell-based. The following applies: wt cells, ciprofloxacin 10 µg/ml challenge. In a few lines:
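Exponentially growing P. aeruginosa PA14 cultures were challenged with ciprofloxacin at 10 µg/ml. The viable cell fraction was followed over time as a killing curve, and the curve tail was taken as the persister population. Data are mean ± SE, n=3.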

Data set [8] has as its system P. aeruginosa PA14. The data set is described as follows: Pyocyanin redox state in stationary phase culture. Type of data set: cell-based. The following applies: well-aerated PA14; NL1 180 µM for 18 h. A digest of the protocol: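 Stationary-phase P. aeruginosa PA14 cultures (OD600 ~1.5) were well aerated and treated with test compound at 180 µM for 18 h. Pyocyanin redox state was judged visually by culture colour: blue/green for oxidized, light yellow for reduced. Comparators were untreated wt and a cbs/cse(−) mutant.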

The next data set addresses T1, SaCSE H339A mutant (Staphylococcus aureus, UniProt X5E0F1, H339A).
T1 sequence (X5E0F1 1-380 H339A): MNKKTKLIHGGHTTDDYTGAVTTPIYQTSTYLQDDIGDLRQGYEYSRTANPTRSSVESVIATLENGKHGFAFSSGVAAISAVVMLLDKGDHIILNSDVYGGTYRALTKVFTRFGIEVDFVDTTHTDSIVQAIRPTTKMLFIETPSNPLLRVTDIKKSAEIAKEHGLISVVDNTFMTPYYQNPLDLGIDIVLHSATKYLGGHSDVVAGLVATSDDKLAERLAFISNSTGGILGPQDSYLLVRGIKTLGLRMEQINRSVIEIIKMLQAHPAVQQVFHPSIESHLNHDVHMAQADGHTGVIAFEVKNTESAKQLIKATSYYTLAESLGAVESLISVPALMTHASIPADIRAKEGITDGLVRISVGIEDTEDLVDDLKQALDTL
The data set is described as follows: H2S generating activity of SaCSE H339A mutant. Format: biochemical, S. aureus. The note with it: for IC50: read-out: IC50 for SaCSE H339A mutant, mean ± SE, n=2.

Where [9] appears, read: to approximately the same extent as genetic inactivation of bCSE.

As to `NOCC(=O)O` [AOAA, aminooxyacetic acid], the “inhibition of bCSEs (SaCSE)” value on S. aureus CSE (SaCSE) is given as “capable of inhibiting bCSEs”. For the same compound, the “inhibition of bCSEs (PaCSE)” value in data set [1] was “capable of inhibiting bCSEs”.
For the compound `NCCO/C=C/[C@H](N)C(=O)O` [AVG, L-aminoethoxyvinylglycine], the “inhibition of bCSEs (SaCSE)” value on S. aureus CSE (SaCSE) is “capable of inhibiting bCSEs”. Also, the “inhibition of bCSEs (PaCSE)” value in data set [1] is “capable of inhibiting bCSEs”.
As to `C=CCSSSCC=C` [DATS, diallyl trisulfide], the “effect of H2S donor on anti-persister effect of NL1” value in the data set on persisters was “prevented the anti-persister effect of NL1”.
For the compound `NO` [HA, hydroxylamine], the “inhibition of bCSEs (SaCSE)” value at S. aureus CSE (SaCSE) was “capable of inhibiting bCSEs”. Also, the “inhibition of bCSEs (PaCSE)” value in data set [1] was “capable of inhibiting bCSEs”.
Regarding `O=C(O)CNC(=O)Cn1c(C(F)(F)F)cc2ccc(Br)cc21` [NL1F3], the IC50 – broadly, the concentration at which inhibition is half-maximal – against S. aureus CSE (SaCSE) is > 200000 nM. Further, the “apparent KD for SaCSE (MST)” value at SaCSE was “failed”.
In the case of `O=C(O)CNC(=O)Cn1ccc2ccc(Br)cc21` [NL1], on SaCSE, the Kd – broadly, a measure of binding affinity in units of concentration – was ~400 nM. The “sensitization of bCSE-deficient S. aureus RN4220 to Gm” value in [2] (cse mutant) is recorded as “failed to sensitize”. Moreover, the “sensitization of wild type S. aureus RN4220 to Gm” value in data set [2] (setting [9]) is listed as “enhanced the killing effect of Gm”. Further, the “sensitization of bCSE-deficient P. aeruginosa PA14 to Gm” value in [3] (cse mutant) is reported as “failed to sensitize”. Besides, the “sensitization of wild type P. aeruginosa PA14 to Gm” value in data set [3] (setting [9]) is on record as “enhanced the killing effect of Gm”. Moreover, the “non-toxic concentration in human cells” value in data set [4] is on record as “at least 25 × of its minimal potentiator concentration”. Further, the “adverse effects of chronic exposure” value in [5] was “No adverse effects”. The “survival, single agent” value with S. aureus Newman is recorded as “neither NL1 nor Gm alone increased survival”. The “lung bacterial burden, combination with Gm” value with P. aeruginosa PA14 [6] (NL1 60 mg/kg together with Gm 2 mg/kg subcutaneous, 30 min after infection, lungs 5h after infection) was “markedly decreased”. For the same compound, the “lung bacterial burden, single agent” value in the data set on P. aeruginosa PA14 [6] was “did not change significantly”. Moreover, the “effect on persisters, S. aureus USA300” value with S. aureus USA300 is given as “eliminated approximately the same amount of persisters as did genetic inactivation of cse/cbs”. In addition, in the data set with P. aeruginosa PA14 [7], the “effect on persisters, P. aeruginosa PA14” value is on record as “eliminated approximately the same amount of persisters as did genetic inactivation of cse/cbs”. Moreover, in the data set with P. aeruginosa PA14 [8], the “culture coloration (pyocyanin redox state)” value is given as “green-blue coloration characteristic of the oxidized pyocyanin”. In the data set “Aqueous solubility”, the “aqueous solubility relative to NL3” value is given as “higher aqueous solubility than NL3”.
On to `Cc1oc(Cn2ccc3ccc(Br)cc32)cc1C(=O)O` [NL2], for which, on SaCSE H339A mutant, the “reduction of inhibition in H339A mutant versus wt SaCSE” value is ~ 70 fold and the IC50 came to 154000 ± 94800 nM. For the same compound, the “aqueous solubility relative to NL3” value in “Aqueous solubility” is listed as “higher aqueous solubility than NL3”.
Consider `O=C(O)c1cc(Cn2ccc3ccc(-c4cc5cccc(Cl)c5s4)cc32)[nH]n1` [NL3], for which the half-maximal inhibitory concentration (IC50) at S. aureus CSE (SaCSE) (read-out: IC50 for SaCSE, L-cysteine at 100 μM) was 700 nM; in data set [1] (read-out: IC50 for PaCSE, L-cysteine at 100 μM) it was 1200 nM; on SaCSE H339A mutant it was 1700 ± 100 nM.
As to `[Na+].[SH-]` [NaHS, reference compound], in data set [2], the “effect of exogenous sulfide on Gm potentiation by NL1, S. aureus RN4220” value was “largely suppressed Gm potentiation”. In addition, the “effect of exogenous sulfide on Gm potentiation by NL1, P. aeruginosa PA14” value in [3] is listed as “largely suppressed Gm potentiation”.
With gentamycin [Gm, reference compound], the “survival, single agent” value in the data set on S. aureus Newman is listed as “neither NL1 nor Gm alone increased survival”. Also, in the data set with P. aeruginosa PA14 [6], the “lung bacterial burden, single agent” value is “did not change significantly”.
